Sampled rows, rich in hits. Any-hit rate of the full collection: about 4.1%.
MrgX1 ag = agonists of human MrgX1 receptor. B-score at 10 µM. MrgX1-HEK293 cells, Fluo-4 calcium fluorescence, agonist mode; active compounds read high. Q96LB2. hit rate 0.44% among 310,000;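 active = calcium response B-score plate-corrected fluorescence ratio at least 3 library SD, with starting fluorescence B-score inside 5 SD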
Target sequence (Q96LB2 whole entry, looked up): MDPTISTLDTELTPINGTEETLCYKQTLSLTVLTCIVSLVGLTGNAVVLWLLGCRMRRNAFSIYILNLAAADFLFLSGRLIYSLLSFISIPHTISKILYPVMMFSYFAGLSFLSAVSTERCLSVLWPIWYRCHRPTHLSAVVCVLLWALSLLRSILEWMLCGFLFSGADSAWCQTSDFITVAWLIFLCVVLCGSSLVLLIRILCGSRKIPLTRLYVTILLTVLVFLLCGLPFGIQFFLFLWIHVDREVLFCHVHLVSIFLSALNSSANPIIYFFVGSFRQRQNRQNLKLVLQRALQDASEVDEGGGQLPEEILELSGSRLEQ
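System: HEK293 cells stably expressing human MrgX1 receptor; Dosing: test compound in the initial addition of three; Schedule: overnight plating, then 30 min 37 °C plus 30 min room-temperature dye loading; Detection: kinetic calcium dye fluorescence, Fluo-4 NW; Controls: per-plate positive and negative controls for Z′ factor.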
RGS4 act = RGS4 potentiation or activation; HEK293 M3R/inducible RGS4, carbachol calcium flux Fluo4; active compounds read low; B-score at 10 µM; hit rate 0.92% among 310,000; AID 463111;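 active = B-score of the integrated calcium signal more than 4 SD below the library mean, with starting fluorescence not abnormally high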;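 also: negative B-score means reduced calcium response which marks RGS4 activation or potentiation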
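Assay system: HEK293 FlpIn-TREx cells, stable M3R, doxycycline-inducible RGS4 / Probe or stimulus: carbachol, ECmax concentration / Times: overnight RGS4 induction, 30 min dye load 37 °C, 20 min compound RT / Signal: kinetic calcium fluorescence imaging with Fluo4-AM dye, 2 µM / Measure: Agonist-evoked peak-minus-minimum fluorescence over baseline, integrated ratio, B score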
RGS4 block = inhibitors of human RGS4 | P49798 | HEK293 M3R/RGS4 inducible, Fluo-4 calcium flux; active compounds read high; triggered by carbachol at its EC20 | B-score at 10 µM | hit rate 0.45% among 310,000 | AID 463165;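 active = B-score, a plate-corrected calcium signal, over three deviations above library mean, with baseline fluorescence within five deviations of library mean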;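 also: RGS4 expression induced by doxycycline in cells with stable M3 receptor; B-score is computed from the integrated fluorescence ratio over baseline after carbachol; higher B-score means a larger calcium signal and so more RGS4 inhibition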
MrgX1 antag = antagonists of human MrgX1 receptor; MRGX1-HEK293 calcium flux, Fluo-4, BAM8-22 antagonism; active compounds read low; B-score at 10 µM; hit rate 1.3% among 310,000;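 active = calcium-response B-score plate-corrected more than 3 library SD below zero, starting fluorescence within 5 deviations, no agonist response on first addition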;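 also: peak minus trough fluorescence over baseline after final BAM8-22 challenge near maximal dose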
MrgX1 PAM = allosterically activates human MrgX1 receptor signaling; Q96LB2; MrgX1-HEK293, Fluo-4 calcium flux, FDSS; active compounds read high; B-score at 10 µM; hit rate 0.63% among 310,000;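 active = plate-corrected calcium response at least 3 library SD above typical, normal starting fluorescence, not activating the receptor alone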;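 also: compound read alongside a low EC10 to EC30 dose of BAM8-22 agonist; peak minus trough fluorescence over baseline measured at the second addition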
Kir21 block = Kir2.1 (mouse) channel inhibition; P35561; HEK293-Kir2.1, FluxOR thallium flux fluorescence; active compounds read low; B-score at 10 µM; hit rate 0.85% among 310,000;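 active = fluorescence ratio B-score at or below minus 3 SD of library scores, with starting-brightness B-score within 2 SD, cut at about -4.2 in these data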;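 also: channel flux triggered by added potassium and thallium sulfate stimulus; B-score of peak minus minimum fluorescence over baseline after thallium stimulus; more negative B-score means stronger Kir2.1 block with less thallium influx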
An asterisk follows results filed as active; i = inactive.

SMILES	MrgX1 ag	RGS4 act	RGS4 block	MrgX1 antag	MrgX1 PAM	Kir21 block
CCN(CC)c1nc(SCCOC(=O)Nc2ccccc2)nc(N(CC)CC)n1	i	-8.8*	i	i	i	-0.15
COc1ccc(C(=O)N/C(=C\c2cn(S(=O)(=O)N(C)C)c3ccccc23)C(=O)NCCCn2ccnc2)cc1	i	i	i	i	i	-1.5
CCC(=O)Oc1ccc(C2NC(=O)c3ccccc3O2)cc1OC (stereo unspecified)	i	-7.6*	i	i	i	0.95
O=c1c(Cl)c2oc3ccccc3nc-2c2ccccc12	i	i	i	-5.7*	i	-0.64
COc1ccc(N(C)C2=NS(=O)(=O)c3ccccc32)cc1	i	i	i	i	i	0.07
CC(=O)c1c(N2CCN(C)CC2)[nH]c(-c2ccccc2)nc1=S	i	i	i	i	i	-0.03
Cc1cccc(NC(=S)c2nc3ccccc3s2)c1	i	i	i	i	i	-2
COc1ccc(-c2nn(-c3ccccc3)cc2/C=C2/SC(=S)N(CCC(=O)O)C2=O)cc1	i	-7.2*	i	-6*	i	-0.92
COc1cccc(NC(=O)CN(C)C(=O)CCNC(=O)c2ccc(Br)cc2)c1	i	i	i	-8.9*	i	2.1
Cc1ccc(F)cc1CNC(=O)C1CCC(=O)N(CC2CCCCC2)C1 (stereo unspecified)	i	i	i	i	i	0.76
COc1ccc(CCNC(=O)COC(=O)Cc2cccc3ccccc23)cc1	i	i	i	i	i	-12*
Cc1ccc(S(=O)(=O)NCCNc2ccc([N+](=O)[O-])cc2)cc1	i	i	i	i	i	-2.2
C=CCn1c(SCc2cccc3ccccc23)nnc1-c1cccnc1	i	i	i	i	i	-6.4*
Cc1nn(-c2ccccc2)nc1CNC(=O)c1ncoc1-c1ccccc1	i	-7.4*	i	i	i	0.82
CCOc1ccc(C(=O)Nc2ccc(NC(=O)c3cccs3)cc2)cc1[N+](=O)[O-]	i	i	i	-7.3*	i	-0.82
COC(=O)c1ccc(C(=O)OC)c(NC(=O)c2cccnc2)c1	i	i	i	i	i	-0.2
CC(C)CS(=O)(=O)C1=NSC2=NC(=O)/C(=C\c3ccc(OC(=O)c4ccco4)cc3)C(=N)N21	i	i	i	i	15*	-4.4*
Cc1ccc(C(C[N+](=O)[O-])n2nc(C)cc2C)cc1 (stereo unspecified)	i	i	i	i	i	-8*
CCOc1cccc2cc(C(=O)Oc3ccc(OC)cc3)c(=O)oc12	i	i	i	i	i	-0.25
Cc1ccc(NCc2nnc(SCCN3CCCCC3)n2CC2CCCO2)cc1Cl (stereo unspecified)	i	i	i	i	i	-0.07
COc1ccc(CC(=O)Nc2nccs2)cc1OC	i	i	i	i	i	-2.1
CCNC(=S)NNC(=O)c1ccc(OC)cc1	i	i	i	i	i	-0.17
CCOC(=O)/C(C#N)=N/Nc1ccc(S(=O)(=O)N2CCc3ccccc32)cc1	i	i	i	-4.5*	i	0.71
CC(=O)N1N=C(c2ccc(Cl)cc2)OC1c1ccc(C(C)C)cc1 (stereo unspecified)	i	-7.9*	i	i	i	2.3
OCCN1CCN(C(=S)Nc2cccc(C(F)(F)F)c2)CC1	i	i	i	i	i	-0.19
O=C(C1CCC(Cn2c(=S)[nH]c3ccccc3c2=O)CC1)N1CCOCC1 (stereo unspecified)	i	i	i	i	i	0.52
O=C(COC(=O)/C=C/c1cn(-c2ccccc2)nc1-c1ccc2c(c1)OCCO2)NC1CCS(=O)(=O)C1 (stereo unspecified)	i	-8.5*	i	i	i	-0.51

Source: PubChem BioAssay (Johns Hopkins Ion Channel Center)
